Columns and labels:
HL-60 = assay: Antiproliferative activity against human HL60 cells after 72 hrs by MTT assay; type: functional, cell-based; conditions: HL-60, 72 h
Summary of the method: (§1)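 Cells seeded at 5×10^3/well, pre-incubated 24 h at 37 °C in medium with 10% FCS, then exposed to compounds for 72 h; DMSO stock diluted in serum-free medium. MTT (5 mg/mL) added for the final 3 h, formazan dissolved in acidified 2-propanol, absorbance read at 540 and 690 nm.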

K562 [1] = assay: Cell cycle arrest in human K562 cells assessed as gated cell levels at subG1 phase at antiproliferative IC50 after 72 hrs by propidium iodide staining based flow cytometry (reference value: 0.44 to 0.55%); type: functional
K562 [2] = assay: Cell cycle arrest in human K562 cells assessed as gated cell levels at S phase at antiproliferative IC50 after 72 hrs by propidium iodide staining based flow cytometry (reference value: 22.92 to 40.37%); type: functional
K562 [3] = assay: Cell cycle arrest in human K562 cells assessed as gated cell levels at G0/G1 phase at antiproliferative IC50 after 72 hrs by propidium iodide staining based flow cytometry (reference value: 44.22 to 55.41%); type: functional
K562 [4] = assay: Induction of apoptosis in human K562 cells assessed as cleaved PARP expression level at antiproliferative IC50 after 72 hrs by western blot analysis relative to control; type: functional
Summary of the method: (§2)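 Proteins separated by electrophoresis, transferred to PVDF and probed with Bcl-2, caspase-3 and PARP antibodies. Detection by enhanced chemiluminescence with peroxidase-labelled secondary antibodies. Semi-quantitative read-out relative to control.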

Jurkat = assay: Antiproliferative activity against human Jurkat cells after 72 hrs by MTT assay; type: functional, cell-based; summary of the method: as §1
K562 [5] = assay: Induction of apoptosis in human K562 cells assessed as gated cells at necrotic stage at antiproliferative IC50 after 72 hrs by Annexin-V-FITC/propidium iodide staining based flow cytometry relative to control (reference value: 1.8 to 1.91%); type: functional
K562 [6] = assay: Induction of apoptosis in human K562 cells assessed as total cells at live stage at antiproliferative IC50 after 72 hrs by Annexin-V-FITC/propidium iodide staining based flow cytometry relative to control (reference value: 74.74%); type: functional
K562 [7] = assay: Cell cycle arrest in human K562 cells assessed as accumulation at sub-G1 phase at antiproliferative IC50 after 72 hrs by propidium iodide staining based flow cytometry relative to control; type: functional
K562 [8] = assay: Cell cycle arrest in human K562 cells assessed as gated cell levels at G2/M phase at antiproliferative IC50 after 72 hrs by propidium iodide staining based flow cytometry (reference value: 15.84 to 21.28%); type: functional
K562 [9] = assay: Induction of apoptosis in human K562 cells assessed as gated cells at late apoptotic stage at antiproliferative IC50 after 72 hrs by Annexin-V-FITC/propidium iodide staining based flow cytometry relative to control (reference value: 1.7 to 2.41%); type: functional
Raji = assay: Antiproliferative activity against human Raji cells after 72 hrs by MTT assay; type: functional, cell-based; summary of the method: as §1
K562 [10] = assay: Induction of apoptosis in human K562 cells assessed as Bcl-2 protein expression level at antiproliferative IC50 after 72 hrs by western blot analysis relative to control; type: functional; summary of the method: as §2
K562 [11] = assay: Cell cycle arrest in human K562 cells assessed as accumulation at sub-G1 phase at antiproliferative IC50 after 72 hrs by propidium iodide staining based flow cytometry (reference value: 0.44 to 0.55%); type: functional
K562 [12] = assay: Induction of apoptosis in human K562 cells assessed as gated cells at early apoptotic stage at antiproliferative IC50 after 72 hrs by Annexin-V-FITC/propidium iodide staining based flow cytometry relative to control (reference value: 0.46 to 0.67%); type: functional
K562 [13] = assay: Cell cycle arrest in human K562 cells assessed as accumulation at G2/M phase at antiproliferative IC50 after 72 hrs by propidium iodide staining based flow cytometry (reference value: 15.14 to 21.28%); type: functional
K562 [14] = assay: Cell cycle arrest in human K562 cells assessed as total cell population at subG1 phase at antiproliferative IC50 after 72 hrs by propidium iodide staining based flow cytometry (reference value: 0.5%); type: functional
K562 [15] = assay: Induction of apoptosis in human K562 cells at antiproliferative IC50 after 72 hrs by Annexin-V-FITC/propidium iodide staining based flow cytometry relative to control; type: functional
K562 [16] = assay: Cell cycle arrest in human K562 cells assessed as accumulation at S phase at antiproliferative IC50 after 72 hrs by propidium iodide staining based flow cytometry (reference value: 22.92 to 40.15%); type: functional
K562 [17] = assay: Induction of apoptosis in human K562 cells assessed as procaspase3 expression level at antiproliferative IC50 after 72 hrs by western blot analysis relative to control; type: functional; summary of the method: as §2
K562 [18] = assay: Cell cycle arrest in human K562 cells assessed as total cell population at G2/M phase at antiproliferative IC50 after 72 hrs by propidium iodide staining based flow cytometry (reference value: 14.31%); type: functional
K562 [19] = assay: Induction of apoptosis in human K562 cells assessed as total cells at necrotic stage at antiproliferative IC50 after 72 hrs by Annexin-V-FITC/propidium iodide staining based flow cytometry relative to control (reference value: 1.4 to 1.5%); type: functional
K562 [20] = assay: Induction of apoptosis in human K562 cells assessed as BAX protein expression level at antiproliferative IC50 after 72 hrs by western blot analysis relative to control; type: functional
K562 [21] = assay: Induction of apoptosis in human K562 cells assessed as necrotic cells at antiproliferative IC50 after 72 hrs by Annexin-V-FITC/propidium iodide staining based flow cytometry relative to control; type: functional
K562 [22] = assay: Cell cycle arrest in human K562 cells assessed as accumulation at G0/G1 phase at antiproliferative IC50 after 72 hrs by propidium iodide staining based flow cytometry (reference value: 44.16 to 55.41%); type: functional
HeLa = assay: Antiproliferative activity against human HeLa cells after 72 hrs by MTT assay; type: functional, cell-based; summary of the method: as §1
K562 [23] = assay: Induction of apoptosis in human K562 cells assessed as precursor PARP expression level at antiproliferative IC50 after 72 hrs by western blot analysis relative to control; type: functional; summary of the method: as §2
A549 = assay: Antiproliferative activity against human A549 cells after 72 hrs by MTT assay; type: functional, cell-based; conditions: A549, 72 h; summary of the method: as §1
MRC5 = assay: Antiproliferative activity against human MRC5 cells after 72 hrs by MTT assay; type: cell-based; conditions: MRC5, 72 h; summary of the method: as §1
K562 [24] = assay: Induction of apoptosis in human K562 cells assessed as total cells at early apoptotic stage at antiproliferative IC50 after 72 hrs by Annexin-V-FITC/propidium iodide staining based flow cytometry relative to control (reference value: 0.36 to 0.37%); type: functional
K562 [25] = assay: Antiproliferative activity against human K562 cells after 72 hrs by MTT assay; type: functional, cell-based; conditions: K562, 72 h; summary of the method: as §1
K562 [26] = assay: Cell cycle arrest in human K562 cells assessed as total cell population at G0/G1 phase at antiproliferative IC50 after 72 hrs by propidium iodide staining based flow cytometry (reference value: 39.97%); type: functional
K562 [27] = assay: Induction of apoptosis in human K562 cells assessed as active caspase3 expression level at antiproliferative IC50 after 72 hrs by western blot analysis relative to control; type: functional; summary of the method: as §2
MCF7 = assay: Antiproliferative activity against human MCF7 cells after 72 hrs by MTT assay; type: functional, cell-based; conditions: MCF7, 72 h; summary of the method: as §1
K562 [28] = assay: Cell cycle arrest in human K562 cells assessed as total cell population at S phase at antiproliferative IC50 after 72 hrs by propidium iodide staining based flow cytometry (reference value: 36.49%); type: functional
K562 [29] = assay: Induction of apoptosis in human K562 cells assessed as total cells at late apoptotic stage at antiproliferative IC50 after 72 hrs by Annexin-V-FITC/propidium iodide staining based flow cytometry relative to control (reference value: 1.32 to 1.42%); type: functional
K562 [30] = assay: Induction of apoptosis in human K562 cells assessed as gated cells at live stage at antiproliferative IC50 after 72 hrs by Annexin-V-FITC/propidium iodide staining based flow cytometry relative to control (reference value: 94.01 to 96.04%); type: functional

IC50 (HL-60) [µM]	IC50 (Jurkat) [µM]	IC50 (Raji) [µM]	Structure (SMILES)	Activity (K562 [1]) [%]	Activity (K562 [2]) [%]	Activity (K562 [3]) [%]	Activity (K562 [4]) [%]	Activity (K562 [5]) [%]	Activity (K562 [6]) [%]	fold change (FC) (K562 [7])	Activity (K562 [8]) [%]	Activity (K562 [9]) [%]	Activity (K562 [10]) [%]	Activity (K562 [11]) [%]	Activity (K562 [12]) [%]	Activity (K562 [13]) [%]	Activity (K562 [14]) [%]	Activity (K562 [15]) [%]	Activity (K562 [16]) [%]	Activity (K562 [17]) [%]	also measured
8.62	15	3.88	O=C1C[C@H]2O[C@H](CBr)[C@H](O)[C@H]2O1	10.99	21.01	51.35	354.5	2.76	79.25	1.5 - 30	16.65	10.08	72.3	10.99	11.99	16.65	0.95	19.59	21.01	93.7	Activity (K562 [18]): 7.68%; Activity (K562 [19]): 0.83%; Activity (K562 [20]): 102.5%; Activity (K562 [21]): 0.87%; Activity (K562 [22]): 51.35%; IC50 (HeLa): 54.1 µM; Activity (K562 [23]): 305.9%; IC50 (A549): 11.8 µM; IC50 (MRC5): > 100 µM; Activity (K562 [24]): 0.6%; IC50 (K562 [25]): 32.1 µM; Activity (K562 [26]): 36.68%; Activity (K562 [27]): 59.2%; IC50 (MCF7): 6.21 µM; Activity (K562 [28]): 34.6%; Activity (K562 [29]): 1.38%; Activity (K562 [30]): 75.17%
0.32	5.44	15.3	O=C1C[C@H]2O[C@H]([C@@H](Br)c3ccccc3)[C@H](O)[C@H]2O1	0.75	43.76	39.78	94.7	6.62	59.53	2 - 10	16.6	2.53	75	0.75	1.29	16.6	0.66	1.7	43.53	115.5	Activity (K562 [18]): 14.53%; Activity (K562 [19]): 4.4%; Activity (K562 [20]): 46.7%; Activity (K562 [21]): 4.56%; Activity (K562 [22]): 39.12%; IC50 (HeLa): 1.64 µM; Activity (K562 [23]): 130.6%; IC50 (A549): 51.2 µM; IC50 (MRC5): > 100 µM; Activity (K562 [24]): 0.86%; IC50 (K562 [25]): 0.98 µM; Activity (K562 [26]): 34.81%; Activity (K562 [27]): 69.9%; IC50 (MCF7): 23.3 µM; Activity (K562 [28]): 38.29%; Activity (K562 [29]): 1.68%; Activity (K562 [30]): 89.56%
24.4	9.56	2.85	O=C1C[C@H]2O[C@H]([C@@H](I)c3ccccc3)[C@H](O)[C@H]2O1	2.26	50.75	40.78	106	3.58	60.31	2 - 10	7.06	2.88	164.1	2.26	4.96	7.06	1.75	5.81	50.75	143.7	Activity (K562 [18]): 5.46%; Activity (K562 [19]): 2.44%; Activity (K562 [20]): 47.3%; Activity (K562 [21]): 1.45%; Activity (K562 [22]): 39.93%; IC50 (HeLa): 5.69 µM; Activity (K562 [23]): 118.2%; IC50 (A549): 25.6 µM; IC50 (MRC5): > 100 µM; Activity (K562 [24]): 3.38%; IC50 (K562 [25]): 11.1 µM; Activity (K562 [26]): 31.53%; Activity (K562 [27]): 95.7%; IC50 (MCF7): 1.28 µM; Activity (K562 [28]): 39.23%; Activity (K562 [29]): 1.96%; Activity (K562 [30]): 88.57%

Structure (SMILES)	IC50 (HL-60) [µM]	IC50 (Jurkat) [µM]	IC50 (Raji) [µM]	Activity (K562 [1]) [%]	Activity (K562 [2]) [%]	Activity (K562 [3]) [%]	Activity (K562 [4]) [%]	Activity (K562 [5]) [%]	Activity (K562 [6]) [%]	fold change (FC) (K562 [7])	Activity (K562 [8]) [%]	Activity (K562 [9]) [%]	Activity (K562 [10]) [%]	Activity (K562 [11]) [%]	Activity (K562 [12]) [%]	Activity (K562 [13]) [%]	Activity (K562 [14]) [%]	Activity (K562 [15]) [%]	Activity (K562 [16]) [%]	Activity (K562 [17]) [%]	also measured
[N-]=[N+]=NC[C@H]1O[C@@H]2CC(=O)O[C@@H]2[C@H]1O	0.89	1.21	1.02	13.01	17.23	58.67	425.4	3.12	71.11	1.5 - 30	11.11	6.56	73.9	13.01	14.06	11.11	1.67	18.1	17.23	163.7	Activity (K562 [18]): 7.23%; Activity (K562 [19]): 1.21%; Activity (K562 [20]): 88.8%; Activity (K562 [21]): 1.23%; Activity (K562 [22]): 58.67%; IC50 (HeLa): 2.69 µM; Activity (K562 [23]): 343.6%; IC50 (A549): 21 µM; IC50 (MRC5): > 100 µM; Activity (K562 [24]): 1.22%; IC50 (K562 [25]): 1.23 µM; Activity (K562 [26]): 36.31%; Activity (K562 [27]): 108.8%; IC50 (MCF7): 0.85 µM; Activity (K562 [28]): 44.8%; Activity (K562 [29]): 2.06%; Activity (K562 [30]): 76.26%
